Experimental data reported in ChEMBL document CHEMBL3259792 (Eur J Med Chem, 2014).

Tests used:
[1] = target: Human immunodeficiency virus type 1 reverse transcriptase (Human immunodeficiency virus 1, UniProt Q72547, L100I); experiment: Inhibition of HIV1 wild-type reverse transcriptase L100I mutant using [3H]dTTP by scintillation counting
Outline: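 RNA-dependent DNA polymerase activity of recombinant RT (2–4 nM) on poly(rA)/oligo(dT) 10:1 with [3H]dTTP (1 Ci/mmol). Incubation at 37 °C. Acid-insoluble radioactivity collected on GF/C filters after 5% cold TCA, counted by scintillation.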

[2] = Selectivity index, ratio of CC50 for human MT4 cells to EC50 for HIV1 NL4.3 infected in human MT4 cells; assay type: toxicity, cell-based; details: read-out: Ratio CC50/EC50
Outline: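 Ratio CC₅₀/EC₅₀. CC₅₀ is from mock-infected MT-4 cells and EC₅₀ from HIV-1 NL4-3-infected MT-4 cells, both read by MTT at day 5 post-infection.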

[3] = tested on: Human immunodeficiency virus 1; experiment: Antiviral activity against HIV1 harboring reverse transcriptase K103N/Y181C double mutant infected in human MT4 cells assessed as inhibition of virus-induced cell death measured after 5 days of infection by MTT method; assay type: functional, organism-based; details: Human immunodeficiency virus 1, MT4, 120 h
Outline: (§1)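 MT-4 cells infected with the named NNRTI-resistant HIV-1 RT mutant strain, in the presence of a range of compound concentrations. Viable cells counted at day 5 post-infection by tetrazolium (MTT) colorimetry. […] Mean of 2–3 independent experiments, each in triplicate.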

[4] = tested on: Human immunodeficiency virus 1; experiment: Ratio of EC50 for HIV1 harboring reverse transcriptase K103N mutant to EC50 for wild type HIV1 NL4.3; assay type: functional
Outline: (§2)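 Fold change is the EC50 against the named mutant strain divided by the EC50 against wild-type HIV-1 NL4-3. […] Means of 2–3 independent experiments in triplicate.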

[5] = Cytotoxicity against human MT4 cells assessed as cell viability by MTT assay; assay type: cell-based
Outline: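 Mock-infected MT-4 cells exposed to a range of compound concentrations. Viable cells measured by MTT colorimetry at day 5. CC₅₀ = concentration causing 50% death of non-infected cells. Means of two to three independent experiments, each in triplicate.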

[6] = tested on: Human immunodeficiency virus 1; experiment: Ratio of EC50 for HIV1 harboring reverse transcriptase […] mutant to EC50 for wild type HIV1 NL4.3; assay type: functional; outline: as §2
[7] = target: T1, Human immunodeficiency virus type 1 reverse transcriptase (Human immunodeficiency virus 1, UniProt Q72547); experiment: Inhibition of HIV1 wild-type reverse transcriptase Y181I/Y181C mutant using [3H]dTTP by scintillation counting
[8] = target: Human immunodeficiency virus type 1 reverse transcriptase (Human immunodeficiency virus 1, UniProt Q72547, K103N); experiment: Inhibition of HIV1 wild-type reverse transcriptase K103N mutant using [3H]dTTP by scintillation counting
[9] = tested on: Human immunodeficiency virus 1; experiment: Ratio of EC50 for HIV1 harboring reverse transcriptase Y181C mutant to EC50 for wild type HIV1 NL4.3; assay type: functional; outline: as §2
[10] = tested on: Human immunodeficiency virus 1; experiment: Ratio of EC50 for HIV1 harboring reverse transcriptase K103N/Y181C double mutant to EC50 for wild type HIV1 NL4.3; assay type: functional; outline: as §2
[11] = target: T1, Human immunodeficiency virus type 1 reverse transcriptase; experiment: Inhibition of HIV1 wild-type reverse transcriptase using [3H]dTTP by scintillation counting
[12] = tested on: Human immunodeficiency virus 1; experiment: Antiviral activity against HIV1 3B infected in human CEM cells assessed as protection of cells monitored by giant cell formation by microscopy; assay type: functional, organism-based; details: Human immunodeficiency virus 1, 3B, CCRF-CEM
Outline: (§3)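 Human CEM cultures (~3 × 10⁵ cells/mL) infected with ~100 CCID₅₀ per mL of HIV-1 IIIB or HIV-2 ROD, seeded with serial compound dilutions. Incubated 4 days at 37 °C; syncytium (giant cell) formation scored by microscopy. EC₅₀ = concentration protecting cells from viral cytopathicity by 50%. Means of two to three independent experiments, each in triplicate.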

[13] = tested on: Human immunodeficiency virus 1; experiment: Antiviral activity against HIV1 NL4.3 infected in human MT4 cells assessed as inhibition of virus-induced cell death measured after 5 days of infection by MTT method; assay type: functional, organism-based; details: Human immunodeficiency virus 1, NL4.3, MT4, 120 h
Outline: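 Lymphoid MT-4 cells (NIH AIDS Reagent Program) infected with HIV-1 NL4-3 in the presence of varying compound concentrations. On day 5 post-infection, viable cells were counted by MTT tetrazolium colorimetry. EC₅₀ = concentration inhibiting virus-induced cell death by 50%. Means of two to three independent experiments, each in triplicate.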

[14] = tested on: Human immunodeficiency virus 2; experiment: Antiviral activity against HIV-2 ROD infected in human CEM cells assessed as protection of cells monitored by giant cell formation by microscopy; assay type: functional, organism-based; details: Human immunodeficiency virus 2, ISOLATE ROD, CCRF-CEM; outline: as §3
[15] = tested on: Human immunodeficiency virus 1; experiment: Antiviral activity against HIV1 harboring reverse transcriptase K103N mutant infected in human MT4 cells assessed as inhibition of virus-induced cell death measured after 5 days of infection by MTT method; assay type: functional, organism-based; details: Human immunodeficiency virus 1, MT4, 120 h; outline: as §1
[16] = tested on: Human immunodeficiency virus 1; experiment: Antiviral activity against HIV1 harboring reverse transcriptase Y181C mutant infected in human MT4 cells assessed as inhibition of virus-induced cell death measured after 5 days of infection by MTT method; assay type: functional, organism-based; details: Human immunodeficiency virus 1, MT4, 120 h; outline: as §1
[17] = tested on: Human immunodeficiency virus 1; experiment: Antiviral activity against HIV1 harboring reverse transcriptase […] mutant infected in human MT4 cells assessed as inhibition of virus-induced cell death measured after 5 days of infection by MTT method; assay type: functional, organism-based; details: Human immunodeficiency virus 1, MT4, 120 h; outline: as §1
[18] = tested on: Human immunodeficiency virus 1; experiment: Antiviral activity against HIV1 harboring reverse transcriptase Y188L mutant infected in human MT4 cells assessed as inhibition of virus-induced cell death measured after 5 days of infection by MTT method; assay type: functional, organism-based; details: Human immunodeficiency virus 1, MT4, 120 h; outline: as §1
[19] = tested on: Human immunodeficiency virus 1; experiment: Ratio of EC50 for HIV1 harboring reverse transcriptase Y188L mutant to EC50 for wild type HIV1 NL4.3; assay type: functional; outline: as §2
[20] = target: Human immunodeficiency virus type 1 reverse transcriptase (Human immunodeficiency virus 1, UniProt Q72547, V106A); experiment: Inhibition of HIV1 wild-type reverse transcriptase V106A mutant using [3H]dTTP by scintillation counting
[21] = tested on: Human immunodeficiency virus 1; experiment: Ratio of efavirenz EC50 to compound EC50 for HIV1 harboring reverse transcriptase L100I mutant infected in human MT4 cells; assay type: functional

| SMILES | IC50 [1] | selectivity ratio [2] | EC50 [3] | Ratio EC50 [4] | CC50 [5] | Ratio EC50 [6] | IC50 [7] | IC50 [8] | Ratio EC50 [9] | Ratio EC50 [10] | IC50 [11] | EC50 [12] | EC50 [13] | EC50 [14] | EC50 [15] | EC50 [16] | EC50 [17] | further results |
| --- | --- | --- | --- | --- | --- | --- | --- | --- | --- | --- | --- | --- | --- | --- | --- | --- | --- | --- |
| Cc1cc(C)cc(S(=O)(=O)c2c(C(=O)NCCc3ccccc3Cl)[nH]c3ccc(Cl)cc23)c1 | 0.27 µM | 11200 | 45 µM | 9.3 | 45 µM | 6 | > 20 µM | 3.14 µM | 63 | 11243 | 0.131 µM | 0.0094 µM | 0.004 µM | > 10 µM | 0.037 µM | 0.25 µM | 0.024 µM | – |
| Cc1cc(C)cc(S(=O)(=O)c2c(C(=O)N[C@@H](C)c3ccccc3)[nH]c3ccc(Cl)cc23)c1 | 0.08 µM | – | > 36.4 µM | 20 | – | – | > 20 µM | 9.4 µM | 550 | >5778 | 0.05 µM | – | 0.0063 µM | – | 0.128 µM | 3.47 µM | – | EC50 [18]: > 36.4 µM; Ratio EC50 [19]: >5778; IC50 [20]: 0.028 µM |
| Cc1cccc(CCNC(=O)c2[nH]c3ccc(Cl)cc3c2S(=O)(=O)c2cc(C)cc(C)c2)c1 | 1.3 µM | > 8380 | > 51.9 µM | 42 | > 52 µM | 5 | > 20 µM | > 20 µM | 194 | >8383 | 0.19 µM | 0.0073 µM | 0.0062 µM | > 25 µM | 0.26 µM | 1.2 µM | 0.031 µM | – |
| Cc1cc(C)cc(S(=O)(=O)c2c(C(=O)NCc3ccc(F)cc3)[nH]c3ccc(Cl)cc23)c1 | 0.03 µM | > 48300 | 50.3 µM | 14.5 | > 53.1 µM | 5.4 | > 20 µM | 0.024 µM | 145 | 45750 | 0.026 µM | 0.0053 µM | 0.0011 µM | > 10 µM | 0.016 µM | 0.16 µM | 0.0059 µM | Ratio EC50 [21]: 10 |
| Cc1cc(C)cc(S(=O)(=O)c2c(C(=O)NCCc3ccccc3C)[nH]c3ccc(Cl)cc23)c1 | 0.2 µM | > 8380 | > 51.9 µM | 16 | > 52 µM | 3.2 | > 20 µM | 12.4 µM | – | >8383 | 0.288 µM | 0.0091 µM | – | > 10 µM | 0.1 µM | – | 0.02 µM | – |
| Cc1cc(C)cc(CNC(=O)c2[nH]c3ccc(Cl)cc3c2S(=O)(=O)c2cc(C)cc(C)c2)c1 | 5.9 µM | > 12400 | > 51.8 µM | 43 | > 52 µM | 15 | > 20 µM | > 20 µM | >476 | >12332 | 7 µM | 0.028 µM | 0.0042 µM | > 2 µM | 0.18 µM | > 2 µM | 0.065 µM | – |
